Experimental data: ChEMBL document CHEMBL3769357, “Phosphoramidate protides of five flavones and their antiproliferative activity against HepG2 and L-O2 cell lines” (Eur J Med Chem, 2016)
pIC50: −log10 of the molar value.

Experiments:
T-24 = experiment: Induction of cell cycle arrest in human T24 cells assessed as accumulation at G2/M phase at 160 uM after 24 hrs by propidium iodide staining-based flow cytometry (reference value: 14.45%); format: functional
[1] = Cytotoxicity against human LO2 cells after 48 hrs by MTT assay; format: cell-based; details: L02, 48 h
Summary of the method: (§1)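 After 48 h, MTT (5 mg/mL in PBS) added, 4 h at 37 °C, DMSO added, absorbance read at 570 nm. IC50 is the 50% growth-inhibition concentration, mean of three independent experiments.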

HepG2 [2] = experiment: Antiproliferative activity against human HepG2 cells after 48 hrs by MTT assay; format: functional, cell-based; details: HepG2, 48 h; summary of the method: as §1
HepG2 [3] = experiment: Selectivity index, ratio of IC50 for human LO2 cells to human HepG2 cells
LN-229 = experiment: Induction of cell cycle arrest in human LNT229 cells assessed as accumulation at G2/M phase at 100 uM after 24 hrs by propidium iodide staining-based flow cytometry (reference value: 34%); format: functional
BGC-823 = experiment: Induction of apoptosis in human BGC823 cells at 80 uM after 24 hrs by annexin V-FITC/propidium iodide staining-based flow cytometry (reference value: 1.5%); format: functional
HepG2 [4] = experiment: Induction of cell cycle arrest in human HepG2 cells assessed as accumulation at S phase at IC50 after 24 hrs by propidium iodide staining-based flow cytometry (reference value: 16.1%); format: functional
HepG2 [5] = experiment: Induction of apoptosis in human HepG2 cells assessed as viable cells at IC50 after 24 hrs by annexin V-FITC/propidium iodide staining-based flow cytometry (reference value: 90.5%); format: functional
HepG2 [6] = experiment: Induction of apoptosis in human HepG2 cells assessed as late apoptotic cells at IC50 after 24 hrs by annexin V-FITC/propidium iodide staining-based flow cytometry (reference value: 1.77%); format: functional
HepG2 [7] = experiment: Induction of apoptosis in human HepG2 cells assessed as nectrotic cells at IC50 after 4 hrs by annexin V-FITC/propidium iodide staining-based flow cytometry (reference value: 0.46%); format: functional
HepG2 [8] = experiment: Induction of apoptosis in human HepG2 cells assessed as nectrotic cells at IC50 after 24 hrs by annexin V-FITC/propidium iodide staining-based flow cytometry (reference value: 6.70%); format: functional
HepG2 [9] = experiment: Induction of apoptosis in human HepG2 cells assessed as viable cells at IC50 after 4 hrs by annexin V-FITC/propidium iodide staining-based flow cytometry (reference value: 98.6%); format: functional
HepG2 [10] = experiment: Induction of cell cycle arrest in human HepG2 cells assessed as accumulation at G2/M phase at IC50 after 24 hrs by propidium iodide staining-based flow cytometry (reference value: 16.4%); format: functional
HepG2 [11] = experiment: Induction of apoptosis in human HepG2 cells assessed as early apoptotic cells at IC50 after 4 hrs by annexin V-FITC/propidium iodide staining-based flow cytometry (reference value: 0.41%); format: functional
HepG2 [12] = experiment: Induction of apoptosis in human HepG2 cells assessed as early apoptotic cells at IC50 after 24 hrs by annexin V-FITC/propidium iodide staining-based flow cytometry (reference value: 0.41%)
HepG2 [13] = experiment: Induction of cell cycle arrest in human HepG2 cells assessed as accumulation at G0/G1 phase at IC50 after 24 hrs by propidium iodide staining-based flow cytometry (reference value: 67.5%); format: functional
HepG2 [14] = experiment: Induction of apoptosis in human HepG2 cells assessed as late apoptotic cells at IC50 after 4 hrs by annexin V-FITC/propidium iodide staining-based flow cytometry (reference value: 0.53%); format: functional

With O=c1cc(-c2ccc(O)cc2)oc2cc(O)cc(O)c12 [APIGENIN] the Activity (T-24) was 37.94%, the pIC50 [1] was under 4.00 and the pIC50 (HepG2 [2]) was 4.15. The “Ratio IC50” value (HepG2 [3]) was over 1.425.

For O=c1c(-c2ccc(O)cc2)coc2cc(O)cc(O)c12 [GENISTEIN], the pIC50 [1] was under 4.00, the Activity (LN-229) was 58% and the pIC50 (HepG2 [2]) was under 4.00.

O=c1c(-c2ccc(O)cc2)coc2cc(O)ccc12 [DAIDZEIN] showed an Activity (BGC-823) of 32.5%, a pIC50 [1] of under 4.00 and a pIC50 (HepG2 [2]) of under 4.00.

Compound COC(=O)[C@H](C)NP(=O)(Oc1ccccc1)Oc1cc(OC(C)=O)c2c(=O)cc(-c3ccc(OC(C)=O)cc3)oc2c1 (some centres undefined) has an Activity (HepG2 [4]) of 16.4%, an Activity (HepG2 [5]) of 85.42% and an Activity (HepG2 [6]) of 3.4%. For the same compound, the pIC50 [1] was 4.65, the Activity (HepG2 [7]) was 3.58% and the Activity (HepG2 [8]) was 9.88%. For the same compound, the pIC50 (HepG2 [2]) was 5.05, the Activity (HepG2 [9]) was 89.02% and the “Ratio IC50” value (HepG2 [3]) was 2.467. For the same compound, the Activity (HepG2 [10]) was 72.6%, the Activity (HepG2 [11]) was 0.45% and the Activity (HepG2 [12]) was 1.31%. The Activity (HepG2 [13]) was 11% and the Activity (HepG2 [14]) was 6.95%.
